Key:
MCF7 = test: Antiproliferative activity against human MCF7 cells after 72 hrs by MTT reduction assay; format: functional, cell-based; conditions: MCF7, 72 h
How it was run: (§1)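 MTT reduction assay; adherent lines left to adhere overnight, suspension lines (HL-60, K562) seeded on the day. […] Incubation was 72 h at 37°C, with MTT added for the last 4 h. OD read at 545 nm (reference 690 nm). IC50 from 100(A0-A)/A0=50; means ± SD of 3 independent experiments.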

[1] = Antiproliferative activity against human FM3 cells after 72 hrs by MTT reduction assay; format: functional, cell-based; how it was run: as §1
HL-60 = test: Antiproliferative activity against human HL60 cells after 72 hrs by MTT reduction assay; format: functional, cell-based; conditions: HL-60, 72 h; how it was run: as §1
HeLa = test: Antiproliferative activity against human HeLa cells after 72 hrs by MTT reduction assay; format: functional, cell-based; how it was run: as §1
B16-F1 = test: Antiproliferative activity against mouse B16-F1 cells after 72 hrs by MTT reduction assay; format: functional, cell-based; conditions: B16-F1, 72 h; how it was run: as §1
K562 = test: Antiproliferative activity against human K562 cells after 72 hrs by MTT reduction assay; format: functional, cell-based; conditions: K562, 72 h; how it was run: as §1
HCT-116 = test: Antiproliferative activity against human HCT116 cells after 72 hrs by MTT reduction assay; format: functional, cell-based; conditions: HCT-116, 72 h
How it was run: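 MTT reduction assay; adherent lines left to adhere overnight, suspension lines (HL-60, K562) seeded on the day. Incubation was 72 h at 37°C, with MTT added for the last 4 h.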

SK-BR-3 = test: Antiproliferative activity against human SKBR3 cells after 72 hrs by MTT reduction assay; format: functional, cell-based; conditions: SK-BR-3, 72 h; how it was run: as §1
PBMC = test: Induction of apoptosis in human PBMC at 2 ug/ml after 24 hrs by propidium iodide staining-based flow cytometric method; format: cell-based

Work on `C/C=C1/[C@H](O[C@@H]2O[C@H](COC(C)=O)[C@@H](OC(C)=O)[C@H](OC(C)=O)[C@H]2OC(C)=O)OC=C(C(=O)OC)[C@H]1CC(=O)OCCCCCCCCCCCCCCCC` yielded an IC50 (MCF7) of 9.66 µM, an IC50 [1] of 27 µM and an IC50 (HL-60) of 8 µM. For the same compound, the IC50 (HeLa) was 17 µM, the IC50 (B16-F1) was 34 µM and the IC50 (K562) was 7 µM. For the same compound, the IC50 (HCT-116) was 21 µM and the IC50 (SK-BR-3) was 3.81 µM.

With `C/C=C1/[C@H](O[C@@H]2O[C@H](CO)[C@@H](O)[C@H](O)[C@H]2O)OC=C(C(=O)O)[C@H]1CC(=O)O` the IC50 (MCF7) was > 50 µM, the IC50 [1] was > 50 µM and the IC50 (HL-60) was > 50 µM. For the same compound, the IC50 (HeLa) was > 50 µM, the IC50 (B16-F1) was > 50 µM and the IC50 (K562) was > 50 µM. For the same compound, the IC50 (HCT-116) was > 50 µM and the IC50 (SK-BR-3) was > 50 µM.

With `C/C=C1/[C@H](O[C@@H]2O[C@H](CO)[C@@H](O)[C@H](O)[C@H]2O)OC=C(C(=O)OC)[C@H]1CC(=O)OCC` (stereo in doubt) the IC50 (SK-BR-3) was > 15 µM.

For `C/C=C1/[C@H](O[C@@H]2O[C@H](CO)[C@@H](O)[C@H](O)[C@H]2O)OC=C(C(=O)OC)[C@H]1CC(=O)OCCc1ccccc1` (stereo in doubt), the IC50 (MCF7) was 19.3 µM, the IC50 [1] was 28 µM and the IC50 (HL-60) was 10.3 µM. The IC50 (HeLa) was 18.5 µM, the IC50 (B16-F1) was 41 µM and the IC50 (K562) was 20 µM. The IC50 (HCT-116) was 25.3 µM and the IC50 (SK-BR-3) was 11 µM.

For `C/C=C1/[C@H](O[C@@H]2O[C@H](CO)[C@@H](O)[C@H](O)[C@H]2O)OC=C(C(=O)O)[C@H]1CC(=O)OC` (stereo in doubt), the IC50 (SK-BR-3) was > 20 µM.

In the case of `C=CCOC(=O)C[C@@H]1C(C(=O)OC)=CO[C@@H](O[C@@H]2O[C@H](COC(C)=O)[C@@H](OC(C)=O)[C@H](OC(C)=O)[C@H]2OC(C)=O)/C1=C/C` (stereo in doubt), the IC50 (SK-BR-3) is reported as > 20 µM.

With `C=C(C)CCOC(=O)C[C@@H]1C(C(=O)OC)=CO[C@@H](O[C@@H]2O[C@H](CO)[C@@H](O)[C@H](O)[C@H]2O)/C1=C/C` (stereo in doubt) the IC50 (SK-BR-3) was > 15 µM.

In the case of `C/C=C1/[C@H](O[C@@H]2O[C@H](CO)[C@@H](O)[C@H](O)[C@H]2O)OC=C(C(=O)OC)[C@H]1CC(=O)OCCCc1ccc(OC)c(OC)c1` (stereo in doubt), the IC50 (SK-BR-3) is reported as > 20 µM.

With `C/C=C1/[C@H](O[C@@H]2O[C@H](COC(C)=O)[C@@H](OC(C)=O)[C@H](OC(C)=O)[C@H]2OC(C)=O)OC=C(C(=O)OC)[C@H]1CC(=O)OCCCC` (stereo in doubt) the IC50 (SK-BR-3) was > 15 µM.

With `C/C=C1/[C@H](O[C@@H]2O[C@H](COC(C)=O)[C@@H](OC(C)=O)[C@H](OC(C)=O)[C@H]2OC(C)=O)OC=C(C(=O)O)[C@H]1CC(=O)OC` (stereo in doubt) the IC50 (SK-BR-3) was > 20 µM.

With `C/C=C1/[C@H](O[C@@H]2O[C@H](CO)[C@@H](O)[C@H](O)[C@H]2O)OC=C(C(=O)OC)[C@H]1CC(=O)OCc1ccc2c(c1)OCCO2` (stereo in doubt) the IC50 (SK-BR-3) was > 15 µM.

In the case of `C/C=C1/[C@H](O[C@@H]2O[C@H](CO)[C@@H](O)[C@H](O)[C@H]2O)OC=C(C(=O)OC)[C@H]1CC(=O)OC` (stereo in doubt), the IC50 (SK-BR-3) is reported as > 15 µM.

With `C/C=C1/[C@H](O[C@@H]2O[C@H](COC(C)=O)[C@@H](OC(C)=O)[C@H](OC(C)=O)[C@H]2OC(C)=O)OC=C(C(=O)OC)[C@H]1CC(=O)OCc1ccco1` (stereo in doubt) the IC50 (SK-BR-3) was > 15 µM.

For `C/C=C1/[C@H](O[C@@H]2O[C@H](COC(C)=O)[C@@H](OC(C)=O)[C@H](OC(C)=O)[C@H]2OC(C)=O)OC=C(C(=O)OC)[C@H]1CC(=O)OCCC(C)C` (stereo in doubt), the IC50 (SK-BR-3) was > 15 µM.

With `C/C=C1/[C@H](O[C@@H]2O[C@H](COC(C)=O)[C@@H](OC(C)=O)[C@H](OC(C)=O)[C@H]2OC(C)=O)OC=C(C(=O)OC)[C@H]1CC(=O)OCCCc1ccc(OC)c(OC)c1` (stereo in doubt) the IC50 (SK-BR-3) was > 20 µM.

`C/C=C1/[C@H](O[C@@H]2O[C@H](COC(C)=O)[C@@H](OC(C)=O)[C@H](OC(C)=O)[C@H]2OC(C)=O)OC=C(C(=O)OC)[C@H]1CC(=O)OCCC` (stereo in doubt) showed an IC50 (MCF7) of 15 µM, an IC50 [1] of 29 µM and an IC50 (HL-60) of 10.7 µM. It also gave an IC50 (HeLa) of 17.5 µM, an IC50 (B16-F1) of 44 µM and an IC50 (K562) of 8.5 µM. For the same compound, the IC50 (HCT-116) was 25.7 µM and the IC50 (SK-BR-3) was 6.6 µM.

In the case of `C/C=C1/[C@H](O[C@@H]2O[C@H](CO)[C@@H](O)[C@H](O)[C@H]2O)OC=C(C(=O)OC)[C@H]1CC(=O)NCCC` (stereo in doubt), the IC50 (SK-BR-3) is reported as > 20 µM.

With `C/C=C1/[C@H](O[C@@H]2O[C@H](CO)[C@@H](O)[C@H](O)[C@H]2O)OC=C(C(=O)OC)[C@H]1CC(=O)OCCC1CCCCC1` (stereo in doubt) the IC50 (MCF7) was 5 µM, the Activity (PBMC) was > 30% and the IC50 [1] was 9.33 µM. It also gave an IC50 (HL-60) of 0.48 µM, an IC50 (HeLa) of 5.6 µM and an IC50 (B16-F1) of 5.04 µM. For the same compound, the IC50 (K562) was 0.85 µM, the IC50 (HCT-116) was 13.7 µM and the IC50 (SK-BR-3) was 2 µM.

With `C#CCOC(=O)C[C@@H]1C(C(=O)OC)=CO[C@@H](O[C@@H]2O[C@H](COC(C)=O)[C@@H](OC(C)=O)[C@H](OC(C)=O)[C@H]2OC(C)=O)/C1=C/C` (stereo in doubt) the IC50 (SK-BR-3) was > 15 µM.

In the case of `C/C=C1/[C@H](O[C@@H]2O[C@H](COC(C)=O)[C@@H](OC(C)=O)[C@H](OC(C)=O)[C@H]2OC(C)=O)OC=C(C(=O)OC)[C@H]1CC(=O)OCc1ccc2c(c1)OCCO2` (stereo in doubt), the IC50 (SK-BR-3) is reported as > 15 µM.

For `C/C=C1/[C@H](O[C@@H]2O[C@H](COC(C)=O)[C@@H](OC(C)=O)[C@H](OC(C)=O)[C@H]2OC(C)=O)OC=C(C(=O)OC)[C@H]1CC(=O)OCC` (stereo in doubt), the IC50 (SK-BR-3) was > 15 µM.

With `C/C=C1/[C@H](O[C@@H]2O[C@H](COC(C)=O)[C@@H](OC(C)=O)[C@H](OC(C)=O)[C@H]2OC(C)=O)OC=C(C(=O)OC)[C@H]1CC(=O)OCCc1ccccc1` (stereo in doubt) the IC50 (MCF7) was 18.7 µM, the IC50 [1] was 29.3 µM and the IC50 (HL-60) was 10 µM. For the same compound, the IC50 (HeLa) was 21 µM, the IC50 (B16-F1) was 43 µM and the IC50 (K562) was 16 µM. It also gave an IC50 (HCT-116) of 26 µM and an IC50 (SK-BR-3) of 11.5 µM.

For `C/C=C1/[C@H](O[C@@H]2O[C@H](CO)[C@@H](O)[C@H](O)[C@H]2O)OC=C(C(=O)OC)[C@H]1CC(=O)OCc1ccco1` (stereo in doubt), the IC50 (SK-BR-3) was > 15 µM.

With `C/C=C1/[C@H](O[C@@H]2O[C@H](CO)[C@@H](O)[C@H](O)[C@H]2O)OC=C(C(=O)OC)[C@H]1CC(=O)OCCCC` (stereo in doubt) the IC50 (SK-BR-3) was > 15 µM.

With `C/C=C1/[C@H](O[C@@H]2O[C@H](COC(C)=O)[C@@H](OC(C)=O)[C@H](OC(C)=O)[C@H]2OC(C)=O)OC=C(C(=O)OC)[C@H]1CC(=O)OCc1ccc(OC)c(OC)c1` (stereo in doubt) the IC50 (SK-BR-3) was > 15 µM.

In the case of `C/C=C1/[C@H](O[C@@H]2O[C@H](COC(C)=O)[C@@H](OC(C)=O)[C@H](OC(C)=O)[C@H]2OC(C)=O)OC=C(C(=O)OC)[C@H]1CC(=O)OC` (stereo in doubt), the IC50 (SK-BR-3) is reported as > 15 µM.

With `C/C=C1/[C@H](O[C@@H]2O[C@H](CO)[C@@H](O)[C@H](O)[C@H]2O)OC=C(C(=O)OC)[C@H]1CC(=O)OCCC` (stereo in doubt) the IC50 (SK-BR-3) was > 15 µM.

In the case of `C/C=C1/[C@H](O[C@@H]2O[C@H](COC(C)=O)[C@@H](OC(C)=O)[C@H](OC(C)=O)[C@H]2OC(C)=O)OC=C(C(=O)OC)[C@H]1CC(=O)SCCC` (stereo in doubt), the IC50 (SK-BR-3) is reported as > 15 µM.

With `C#CCOC(=O)C[C@@H]1C(C(=O)OC)=CO[C@@H](O[C@@H]2O[C@H](CO)[C@@H](O)[C@H](O)[C@H]2O)/C1=C/C` (stereo in doubt) the IC50 (SK-BR-3) was > 15 µM.

With `C/C=C1/[C@H](O[C@@H]2O[C@H](CO)[C@@H](O)[C@H](O)[C@H]2O)OC=C(C(=O)OC)[C@H]1CC(=O)OCCC(C)C` (stereo in doubt) the IC50 (MCF7) was 21.3 µM, the IC50 [1] was 27.7 µM and the IC50 (HL-60) was 9.83 µM. The IC50 (HeLa) was 19.5 µM, the IC50 (B16-F1) was 39.1 µM and the IC50 (K562) was 18 µM. The IC50 (HCT-116) was 26.7 µM and the IC50 (SK-BR-3) was 9.02 µM.

With `C/C=C1/[C@H](O[C@@H]2O[C@H](COC(C)=O)[C@@H](OC(C)=O)[C@H](OC(C)=O)[C@H]2OC(C)=O)OC=C(C(=O)OC)[C@H]1CC(=O)SCCc1ccccc1` (stereo in doubt) the IC50 (SK-BR-3) was > 15 µM.

In the case of `OCCc1ccc(O)c(O)c1` [HYDROXYTYROSOL], the IC50 (SK-BR-3) is reported as 201 µM.

For `C/C=C1/[C@H](O[C@@H]2O[C@H](CO)[C@@H](O)[C@H](O)[C@H]2O)OC=C(C(=O)OC)[C@H]1CC(=O)OCCc1ccc(O)cc1` [LIGSTROSIDE], the IC50 (SK-BR-3) was > 20 µM.

From ChEMBL document CHEMBL4130342, “New semi-synthetic analogs of oleuropein show improved anticancer activity in vitro and in vivo” (Eur J Med Chem, 2017)
